Results published in ChEMBL document CHEMBL1155974, “The nucleoside analogue D-carba T blocks HIV-1 reverse transcription” (J Med Chem, 2009).
One block for each molecule: values may come before it. Calls of active or inactive are those of the source. The rule behind the calls is not given here.

How the values were obtained:
[1] = target: Human immunodeficiency virus type 1 reverse transcriptase (Human immunodeficiency virus 1) (UniProt Q72547); experiment: Inhibition of HIV1 reverse transcriptase-mediated viral DNA synthesis at 10 uM by PAGE
[2] = target: Human immunodeficiency virus type 1 reverse transcriptase (Human immunodeficiency virus 1) (UniProt Q72547); experiment: Inhibition of HIV1 reverse transcriptase-mediated viral DNA synthesis at 5 uM using UA template by PAGE in presence of thymidine triphosphate
Summary of the method: (§1)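 Competition primer-extension: labeled primer on DNA or RNA template of identical sequence (RNA reactions supplemented with RNase inhibitor), HIV-1 RT (1.0 µg), 10.0 µM each dATP/dCTP/dGTP. TTP:analog triphosphate at 1:5 or 1:1, totalling 10.0 µM; 37°, timed intervals, EDTA stop, 15% sequencing gel to score pausing.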

[3] = target: Human immunodeficiency virus type 1 reverse transcriptase (Human immunodeficiency virus 1) (UniProt Q72547); experiment: Inhibition of HIV1 reverse transcriptase-mediated viral DNA synthesis at 5 uM using TA template by PAGE in presence of thymidine triphosphate; summary of the method: as §1
[4] = Cytotoxicity against human Hut/CCR5 cells up to 10 uM after 48 hrs by XTT assay; conditions: hut/ccr5, 48 h
[5] = Inhibition of HIV1 reverse transcriptase M41L/D67N/K70R/T215Y/K219Q mutant-mediated viral DNA synthesis in human HOS cells assessed as luciferase activity treated 3 hrs before infection measured after 48 hrs by luminescence assay; type: cell-based; conditions: Human immunodeficiency virus 1, HOS
Summary of the method: (§2)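 Single-cycle infection with a VSV-G-pseudotyped, Env-deleted HIV-1 luciferase vector carrying wt or NRTI-resistant RT, made by calcium phosphate transfection of 293 cells, harvested at 48 h and diluted 1:5. HOS or HSV-TK-expressing HOS 313 cells were seeded at 4000/well, pretreated with compound for 3 h, then infected for 48 h. Luciferase was normalized to untreated infection of the same RT variant. IC50 came from a four-parameter sigmoidal fit.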

HIV-1 M:B_Lai = experiment: Antiviral activity against HIV1 LAI infected in human TZM cells assessed as inhibition of viral replication; type: functional, organism-based; conditions: Human immunodeficiency virus 1, LAI
Summary of the method: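 Single-cycle inhibition assay in TZM (HeLa-derived indicator) cells infected with replication-competent wild-type HIV-1 LAI across a range of compound concentrations; IC50 reported.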

[6] = target: Human immunodeficiency virus type 1 reverse transcriptase (Human immunodeficiency virus 1) (UniProt Q72547); experiment: Ratio of IC50 for inhibition of HIV1 wild type reverse transcriptase-mediated viral DNA synthesis in human HOS cells to IC50 for inhibition of HIV1 wild type reverse transcriptase-mediated viral DNA synthesis in human HOS-313 cells expressing HSV thymidine kinase; type: cell-based
Summary of the method: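 VSV-G-pseudotyped single-round HIV-1 luciferase vector (wt RT) made in 293 cells. HOS or HSV-TK-expressing HOS 313 cells, 4000/well, were pretreated 3 h with compound, infected 48 h, and luminescence read. Activity was normalized to untreated infections, and IC50 was taken from a four-parameter sigmoidal fit in each line.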

[7] = Inhibition of HIV1 reverse transcriptase SSGR/T215Y mutant-mediated viral DNA synthesis in human HOS-313 cells expressing HSV thymidine kinase assessed as luciferase activity treated 3 hrs before infection measured after 48 hrs by luminescence assay; type: cell-based; conditions: Human immunodeficiency virus 1, HOS-313; summary of the method: as §2
[8] = Cytotoxicity against human GHOST cells up to 10 uM after 48 hrs by XTT assay
[9] = Inhibition of HIV1 reverse transcriptase SSGR/T215Y mutant-mediated viral DNA synthesis in human HOS cells assessed as luciferase activity treated 3 hrs before infection measured after 48 hrs by luminescence assay; type: cell-based; conditions: Human immunodeficiency virus 1, HOS; summary of the method: as §2
[10] = Inhibition of HIV1 reverse transcriptase M41L/D67N/K70R/T215Y/K219Q mutant-mediated viral DNA synthesis in human HOS-313 cells expressing HSV thymidine kinase assessed as luciferase activity treated 3 hrs before infection measured after 48 hrs by luminescence assay; type: cell-based; conditions: Human immunodeficiency virus 1, HOS-313; summary of the method: as §2
TZM [11] = experiment: Cytotoxicity against human TZM cells up to 10 uM after 48 hrs by XTT assay
[12] = Cytotoxicity against human Hut/CCR5 cells at 5% (w/v) after 48 hrs by XTT assay; type: cell-based; conditions: hut/ccr5, 48 h
Summary of the method: (§3)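 Cells (TZM, GHOST, HuT-CCR5) incubated 48 h with five dilutions of compound; XTT substrate then added for a further 4–5 h, and viability read from conversion of the dye by live cells. Hydroxypropyl-β-cyclodextrin served as positive control for killing.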

[13] = Cytotoxicity against human GHOST cells at 5% (w/v) after 48 hrs by XTT assay; type: cell-based; summary of the method: as §3
TZM [14] = experiment: Cytotoxicity against human TZM cells at 5% (w/v) after 48 hrs by XTT assay; type: cell-based; summary of the method: as §3

- inhibition [1]: Active
- inhibition [2]: Active
- inhibition [3]: inactive
Structure (SMILES): Cc1cn([C@@H]2C[C@H](COP(=O)(O)OP(=O)(O)OP(=O)(O)O)[C@@H](O)C2)c(=O)[nH]c1=O

Structure (SMILES): Cc1cn([C@@H]2C[C@H](CO)[C@@H](O)C2)c(=O)[nH]c1=O
- Activity [4]: Non-toxic
- IC50 [5]: 1300 nM
- IC50 (HIV-1 M:B_Lai): 50 nM
- Ratio IC50 [6]: 4
- IC50 [7]: 1000 nM
- Activity [8]: Non-toxic
- IC50 [9]: 4600 nM
- IC50 [10]: 870 nM
- Activity (TZM [11]): Non-toxic

Structure (SMILES): Cc1cn([C@H]2C[C@H](N=[N+]=[N-])[C@@H](CO)O2)c(=O)[nH]c1=O [ZIDOVUDINE]
- IC50 [5]: 20.1 nM
- IC50 [9]: 39.6 nM

- inhibition [1]: Active
Structure (SMILES): Cc1cn([C@H]2CC[C@@H](COP(=O)(O)OP(=O)(O)OP(=O)(O)O)O2)c(=O)[nH]c1=O

Structure (SMILES): CC(O)COC[C@H]1O[C@@H]2O[C@H]3[C@H](O)[C@@H](O)[C@@H](O[C@H]4[C@H](O)[C@@H](O)[C@@H](O[C@H]5[C@H](O)[C@@H](O)[C@@H](O[C@H]6[C@H](O)[C@@H](O)[C@@H](O[C@H]7[C@H](O)[C@@H](O)[C@@H](O[C@H]8[C@H](O)[C@@H](O)[C@@H](O[C@H]1[C@H](O)[C@H]2O)O[C@@H]8COCC(C)O)O[C@@H]7COCC(C)O)O[C@@H]6COCC(C)O)O[C@@H]5COCC(C)O)O[C@@H]4COCC(C)O)O[C@@H]3COCC(C)O (stereo partly drawn) [2-HYDROXYPROPYL-BETA-CYCLODEXTRIN]
- Activity [12]: > 50%
- Activity [13]: > 50%
- Activity (TZM [14]): > 50%

- inhibition [1]: inactive
Structure (SMILES): Cc1cn([C@H]2C[C@H](O)[C@@H](COP(=O)(O)OP(=O)(O)OP(=O)(O)O)O2)c(=O)[nH]c1=O

Structure (SMILES): Cc1cccc2c1OP(=O)(OC[C@H]1C[C@@H](n3cc(C)c(=O)[nH]c3=O)C[C@@H]1O)OC2 (some centres not stated)
- Activity [4]: Non-toxic
- Activity [8]: Non-toxic
- Activity (TZM [11]): Non-toxic
